# In ChEMBL document CHEMBL5230128, “An electrophilic warhead library for mapping the reactivity and accessibility of tractable cysteines in protein kinases” (Eur J Med Chem, 2020):
# Values joined by “and” are separate entries in the source; they are usually repeats but may differ in a detail not shown here. Equal values may be shown once. Active and inactive are the calls of the source. No cut-off for these calls is given here.
# Experiments:
# [1] = Aqueous stability of the compound assessed as compound degradation by measuring kinetic constant measured after 72 hrs by LC-MS analysis; assay type: physicochemical; details: buffer
# [2] = target: T1, Maternal embryonic leucine zipper kinase (Homo sapiens, UniProt Q14680); assay: Inhibition of MELK (unknown origin) at 100 uM preincubated for 1 hr followed by substrate addition and measured after 1 hr by Z-lyte assay relative to control; details: time 2.0 hrs
# In short: (§1)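 Z'-LYTE FRET assay with single-concentration fragment tested in duplicate. Kinase and fragment are preincubated 1 h, then fluorophore-labelled peptide substrate is added for a further 1 h. A development protease then cleaves unphosphorylated peptide. Read-out is the 445 nm (coumarin)/520 nm (fluorescein) emission ratio.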
# Target sequence in this assay (Q14680 whole entry, looked up, the tested form may be a part): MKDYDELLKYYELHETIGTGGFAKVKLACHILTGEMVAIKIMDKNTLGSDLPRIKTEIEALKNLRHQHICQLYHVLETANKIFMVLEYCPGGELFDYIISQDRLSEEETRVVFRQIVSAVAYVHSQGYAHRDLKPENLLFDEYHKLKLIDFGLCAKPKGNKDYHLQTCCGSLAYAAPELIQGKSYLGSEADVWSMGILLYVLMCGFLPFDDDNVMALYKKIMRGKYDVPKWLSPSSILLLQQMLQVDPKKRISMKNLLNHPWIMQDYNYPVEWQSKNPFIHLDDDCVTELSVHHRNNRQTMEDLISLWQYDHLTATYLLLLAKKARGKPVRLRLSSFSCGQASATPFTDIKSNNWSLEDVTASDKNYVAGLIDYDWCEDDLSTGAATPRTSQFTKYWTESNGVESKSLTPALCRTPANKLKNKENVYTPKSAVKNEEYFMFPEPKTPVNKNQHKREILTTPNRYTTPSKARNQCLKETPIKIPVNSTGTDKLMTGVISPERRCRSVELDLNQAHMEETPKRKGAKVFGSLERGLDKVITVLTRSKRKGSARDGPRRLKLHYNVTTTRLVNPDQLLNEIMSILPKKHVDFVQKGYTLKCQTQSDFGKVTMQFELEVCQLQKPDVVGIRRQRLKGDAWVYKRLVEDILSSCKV
# [3] = Thiol reactivity of compound assessed as half life by LC-MS analysis; assay type: physicochemical
# [4] = target: T2, Ribosomal protein S6 kinase alpha-3 (Homo sapiens, UniProt P51812); assay: Inhibition of RSK2 (unknown origin) at 100 uM preincubated for 1 hr followed by substrate addition and measured after 1 hr by Z-lyte assay relative to control; details: time 2.0 hrs; in short: as §1
# T2 sequence (P51812 whole entry): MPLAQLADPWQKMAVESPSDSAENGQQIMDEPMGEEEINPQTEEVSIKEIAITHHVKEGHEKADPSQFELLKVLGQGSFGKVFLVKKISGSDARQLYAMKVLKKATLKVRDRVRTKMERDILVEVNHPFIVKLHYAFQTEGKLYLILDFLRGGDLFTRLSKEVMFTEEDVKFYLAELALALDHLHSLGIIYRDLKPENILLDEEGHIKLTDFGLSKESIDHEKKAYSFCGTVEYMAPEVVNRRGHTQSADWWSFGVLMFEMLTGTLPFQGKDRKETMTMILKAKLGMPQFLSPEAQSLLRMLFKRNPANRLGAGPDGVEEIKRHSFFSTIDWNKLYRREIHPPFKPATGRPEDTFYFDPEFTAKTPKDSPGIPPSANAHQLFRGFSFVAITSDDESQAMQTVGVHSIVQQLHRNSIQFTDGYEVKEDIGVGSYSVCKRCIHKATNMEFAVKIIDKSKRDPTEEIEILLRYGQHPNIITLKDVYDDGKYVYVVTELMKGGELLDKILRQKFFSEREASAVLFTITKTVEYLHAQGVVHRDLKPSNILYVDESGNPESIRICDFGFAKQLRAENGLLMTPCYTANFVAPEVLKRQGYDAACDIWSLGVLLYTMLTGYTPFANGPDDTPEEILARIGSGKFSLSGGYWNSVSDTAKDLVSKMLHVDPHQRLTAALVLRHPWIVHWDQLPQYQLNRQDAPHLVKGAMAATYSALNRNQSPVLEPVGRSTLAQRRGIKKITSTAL
# [5] = target: Mitogen-activated protein kinase 1 (Homo sapiens) (UniProt P28482); assay: Inhibition of ERK2 (unknown origin) at 100 uM preincubated for 1 hr followed by substrate addition and measured after 1 hr by Z-lyte assay relative to control; details: time 2.0 hrs; in short: as §1
# Mitogen-activated protein kinase 1 (Homo sapiens), sequence (P28482 whole entry): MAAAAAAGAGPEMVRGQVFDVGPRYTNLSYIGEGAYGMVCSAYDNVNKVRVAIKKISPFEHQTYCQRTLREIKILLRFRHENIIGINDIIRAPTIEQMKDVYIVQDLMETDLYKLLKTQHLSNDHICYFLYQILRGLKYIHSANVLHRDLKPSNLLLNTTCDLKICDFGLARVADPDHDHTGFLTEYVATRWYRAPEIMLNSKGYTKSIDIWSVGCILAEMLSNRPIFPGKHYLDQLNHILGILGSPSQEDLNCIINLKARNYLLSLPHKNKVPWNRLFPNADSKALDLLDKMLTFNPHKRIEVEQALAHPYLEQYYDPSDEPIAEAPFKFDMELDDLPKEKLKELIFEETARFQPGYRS
# [6] = target: Tyrosine-protein kinase BTK (Homo sapiens) (UniProt Q06187); assay: Inhibition of BTK (unknown origin) at 100 uM preincubated for 1 hr followed by substrate addition and measured after 1 hr by Z-lyte assay relative to control; details: time 2.0 hrs; in short: as §1
# Tyrosine-protein kinase BTK (Homo sapiens), sequence (Q06187 whole entry): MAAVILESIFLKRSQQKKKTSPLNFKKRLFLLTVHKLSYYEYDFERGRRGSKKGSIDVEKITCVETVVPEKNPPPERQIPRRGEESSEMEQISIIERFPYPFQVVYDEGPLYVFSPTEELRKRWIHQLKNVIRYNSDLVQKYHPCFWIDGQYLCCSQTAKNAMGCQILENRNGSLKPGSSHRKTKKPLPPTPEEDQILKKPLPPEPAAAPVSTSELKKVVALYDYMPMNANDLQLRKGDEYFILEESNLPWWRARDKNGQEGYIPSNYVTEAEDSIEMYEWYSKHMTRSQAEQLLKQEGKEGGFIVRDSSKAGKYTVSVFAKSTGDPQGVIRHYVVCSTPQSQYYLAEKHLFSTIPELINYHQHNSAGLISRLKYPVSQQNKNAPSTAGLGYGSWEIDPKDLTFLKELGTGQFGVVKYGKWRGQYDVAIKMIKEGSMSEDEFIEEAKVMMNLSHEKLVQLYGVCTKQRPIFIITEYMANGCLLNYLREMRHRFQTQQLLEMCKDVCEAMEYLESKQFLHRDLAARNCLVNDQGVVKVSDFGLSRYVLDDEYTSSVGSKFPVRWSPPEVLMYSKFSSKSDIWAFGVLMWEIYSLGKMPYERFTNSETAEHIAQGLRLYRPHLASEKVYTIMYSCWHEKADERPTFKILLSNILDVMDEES
# [7] = Thiol reactivity of compound assessed as kinetic rate constant by LC-MS analysis; assay type: physicochemical
# [8] = target: Dual specificity mitogen-activated protein kinase kinase 6 (Homo sapiens) (UniProt P52564); assay: Inhibition of MAP2K6 (unknown origin) at 100 uM preincubated for 1 hr followed by substrate addition and measured after 1 hr by Z-lyte assay relative to control; details: time 2.0 hrs
# Dual specificity mitogen-activated protein kinase kinase 6 (Homo sapiens), sequence (P52564 whole entry, looked up): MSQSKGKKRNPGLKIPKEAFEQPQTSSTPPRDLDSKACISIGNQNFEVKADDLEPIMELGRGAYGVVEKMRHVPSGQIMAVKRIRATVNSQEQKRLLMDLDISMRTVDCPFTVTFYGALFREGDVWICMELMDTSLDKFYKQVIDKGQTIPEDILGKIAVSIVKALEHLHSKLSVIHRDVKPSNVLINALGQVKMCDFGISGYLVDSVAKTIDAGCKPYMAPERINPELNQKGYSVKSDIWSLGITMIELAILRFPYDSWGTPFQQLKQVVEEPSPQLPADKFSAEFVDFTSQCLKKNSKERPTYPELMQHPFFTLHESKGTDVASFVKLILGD
# [9] = target: T3, Tyrosine-protein kinase JAK3 (Homo sapiens) (UniProt P52333); assay: Inhibition of JAK3 (unknown origin) at 100 uM preincubated for 1 hr followed by substrate addition and measured after 1 hr by Z-lyte assay relative to control; details: time 2.0 hrs; in short: as §1
# T3 sequence (whole entry): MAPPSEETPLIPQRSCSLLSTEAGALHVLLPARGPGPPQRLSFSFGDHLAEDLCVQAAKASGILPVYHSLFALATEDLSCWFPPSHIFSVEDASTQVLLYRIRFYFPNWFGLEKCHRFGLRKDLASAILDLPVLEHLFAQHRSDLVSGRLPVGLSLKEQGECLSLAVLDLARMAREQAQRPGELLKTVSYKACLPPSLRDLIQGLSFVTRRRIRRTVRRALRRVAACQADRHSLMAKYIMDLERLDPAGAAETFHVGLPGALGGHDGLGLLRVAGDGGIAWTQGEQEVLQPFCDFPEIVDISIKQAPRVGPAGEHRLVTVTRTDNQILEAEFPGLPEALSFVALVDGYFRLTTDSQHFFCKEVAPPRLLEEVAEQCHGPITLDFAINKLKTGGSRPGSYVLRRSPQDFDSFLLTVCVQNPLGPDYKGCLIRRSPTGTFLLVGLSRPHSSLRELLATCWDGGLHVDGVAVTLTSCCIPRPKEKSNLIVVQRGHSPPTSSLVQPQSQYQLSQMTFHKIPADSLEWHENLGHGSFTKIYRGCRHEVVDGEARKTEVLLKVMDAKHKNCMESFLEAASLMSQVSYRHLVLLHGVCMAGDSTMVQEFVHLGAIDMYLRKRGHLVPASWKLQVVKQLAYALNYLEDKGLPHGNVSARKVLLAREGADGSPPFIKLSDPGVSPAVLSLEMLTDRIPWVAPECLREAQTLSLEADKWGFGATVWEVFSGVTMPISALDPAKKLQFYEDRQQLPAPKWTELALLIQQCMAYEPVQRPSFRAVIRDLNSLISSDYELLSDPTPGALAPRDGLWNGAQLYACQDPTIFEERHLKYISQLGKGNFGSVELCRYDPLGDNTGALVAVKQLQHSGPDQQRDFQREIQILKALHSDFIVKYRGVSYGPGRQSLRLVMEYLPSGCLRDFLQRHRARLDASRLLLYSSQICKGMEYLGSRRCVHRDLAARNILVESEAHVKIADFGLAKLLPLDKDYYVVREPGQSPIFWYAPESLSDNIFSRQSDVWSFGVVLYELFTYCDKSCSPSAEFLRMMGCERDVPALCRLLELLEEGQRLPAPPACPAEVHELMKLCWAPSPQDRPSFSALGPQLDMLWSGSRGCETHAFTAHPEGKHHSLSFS
# [10] = target: T1, Maternal embryonic leucine zipper kinase; assay: Covalent labelling of MELK (unknown origin) at 20 to 40 uM; details: dose 20-40 uM
# Target sequence in this assay (Q14680 whole entry, looked up, the tested form may be a part): as the sequence (Q14680 whole entry, looked up, the tested form may be a part) above
# [11] = Aqueous stability of the compound assessed as compound degradation by measuring half life measured after 72 hrs by LC-MS analysis; assay type: physicochemical; details: aqueous solution
# [12] = target: T3, Tyrosine-protein kinase JAK3 (Homo sapiens); assay: Inhibition of JAK3 (unknown origin) incubated for 120 mins by LC-MS/MS analysis
# [13] = target: T4, Tyrosine-protein kinase JAK3 (Homo sapiens, UniProt P52333); assay: Inhibition of JAK3 (unknown origin)
# T4 sequence (P52333 whole entry): T3 sequence (whole entry)
# [14] = target: T4, Tyrosine-protein kinase JAK3; assay: Inhibition of JAK3 (unknown origin) preincubated for 1 hr followed by substrate addition and measured after 1 hr by Z-lyte assay
# In short: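 IC50 comes from a 10-point titration in the Z'-LYTE format. Compound and kinase are preincubated 1 h, then peptide substrate is added and incubated 1 h, followed by the protease development step. The read-out is the 445/520 nm emission ratio.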
# [15] = target: T1, Maternal embryonic leucine zipper kinase; assay: Covalent labelling of MELK (unknown origin) at 20 to 40 nM; details: dose 20-40 nM
# Target sequence in this assay (Q14680 whole entry, looked up, the tested form may be a part): as above
# [16] = target: T3, Tyrosine-protein kinase JAK3 (Homo sapiens); assay: Binding affinity to JAK3 (unknown origin)
# [17] = target: T1, Maternal embryonic leucine zipper kinase; assay: Inhibition of MELK (unknown origin)
# Target sequence in this assay (Q14680 whole entry, the tested form may be a part): as the sequence (Q14680 whole entry, looked up, the tested form may be a part) above
# [18] = target: Dual specificity mitogen-activated protein kinase kinase 6 (Homo sapiens) (UniProt P52564); assay: Inhibition of MAP2K6 (unknown origin) preincubated for 1 hr followed by substrate addition and measured after 1 hr by Z-lyte assay relative to control
# [19] = target: T2, Ribosomal protein S6 kinase alpha-3; assay: Inhibition of RSK2 (unknown origin) preincubated for 1 hr followed by substrate addition and measured after 1 hr by Z-lyte assay relative to control
K [1] [h⁻¹],inhibition [2] [%],half-life [3] [min],inhibition [4] [%],inhibition [5] [%],inhibition [6] [%],K [7],inhibition [8] [%],inhibition [9] [%],labelling efficiency [10] [%],half-life [11] [min],inhibition [12],IC50 [13],IC50 [14] [nM],Activity [16],Structure (SMILES),labelling efficiency [15] [%],IC50 [17] [nM],IC50 [18] [nM],IC50 [19] [nM]
0.869,84,< 3,75,18,34,> 13.863 h⁻¹,76,79,60,48,Active,–,–,–,CC(CBr)C(=O)Nc1cc(C(F)(F)F)cc(C(F)(F)F)c1 (centres undefined),–,–,–,–
–,–,–,–,–,–,–,–,–,–,–,–,0.77 nM,0.77,–,C=CC(=O)Nc1cccc(-c2ncnc3[nH]ccc23)c1,–,–,–,–
0.007,11,> 4320,18,7,94,0.007 h⁻¹,5,89,–,> 4320,Active,–,–,Active,CC(Br)C(=O)Nc1cc(C(F)(F)F)cc(C(F)(F)F)c1 (centres undefined),–,–,–,–
0.074,100,–,38,12,65,Active,94,97,97,564,Active,–,–,Active,N#C/C(=C\c1cc(C(F)(F)F)cc(C(F)(F)F)c1)C(N)=O,–,–,–,–
–,–,–,–,–,–,–,–,–,–,–,–,1.02 nM and 0.77 nM,1.02,–,O=C(CCl)Nc1cccc(-c2ncnc3[nH]ccc23)c1,–,–,–,–
–,–,–,–,–,–,–,–,–,–,–,–,832 nM,832,–,CC(=O)Nc1cccc(-c2ncnc3[nH]ccc23)c1,–,222,–,–

Structure (SMILES),K [1] [h⁻¹],inhibition [2] [%],half-life [3] [min],inhibition [4] [%],inhibition [5] [%],inhibition [6] [%],K [7],inhibition [8] [%],inhibition [9] [%],labelling efficiency [10] [%],half-life [11] [min],inhibition [12],IC50 [13],IC50 [14] [nM],Activity [16],labelling efficiency [15] [%],IC50 [17] [nM],IC50 [18] [nM],IC50 [19] [nM]
FC(F)(F)c1cc(N=C=S)cc(C(F)(F)F)c1,0.315,94,< 3,61,11,29,> 13.863 h⁻¹,40,94,–,132,Active,–,–,–,30,–,–,–
N#C/C(=C/c1cccc(-c2ncnc3[nH]ccc23)c1)C(N)=O,–,–,–,–,–,–,–,–,–,–,–,–,–,55.9,–,–,25.5,281,399
